Test results: PMC8448143 (Antimicrobial Agents and Chemotherapy, 2021)
“Also recorded” adds a separate entry of the source. Read-outs that look alike come from different tables or passages of the source.

Key:
in vitro [1] = settings: African green monkey
[2] = system: SARS-CoV-2 (2019-nCoV/USA-WA1/2020); assay: SARS-CoV-2 antiviral assay; type: cell-based; settings: for EC90: Severe acute respiratory syndrome coronavirus 2, in Homo sapiens, 48 h; for Selectivity index: CC50/EC50
[3] = system: SARS-CoV-2 (2019-nCoV/USA-WA1/2020); assay: SARS-CoV-2 antiviral assay; type: cell-based; settings: for Selectivity index: Huh7.5 cells, CC50/EC50
[4] = system: SARS-CoV-2 (2019-nCoV/USA-WA1/2020); assay: SARS-CoV-2 antiviral assay; type: cell-based; settings: Vero E6 cells; CC50/EC50
in vitro [5] = settings: human
[6] = in vivo, rhesus monkeys; cited from earlier work
SARS-CoV-2 [7] = settings: human alveolar epithelial (HAE) cells; cited from earlier work
[8] = system: SARS-CoV-2 (2019-nCoV/USA-WA1/2020); assay: SARS-CoV-2 antiviral assay; type: cell-based; settings: for Selectivity index: Calu-3 cells, CC50/EC50
[9] = ex vivo; cited from earlier work
[10] = system: SARS-CoV-2 (2019-nCoV/USA-WA1/2020); assay: SARS-CoV-2 antiviral assay; type: cell-based; settings: for EC50 / EC90: Severe acute respiratory syndrome coronavirus 2, Caco-2, 48 h; for Selectivity index: Caco-2 cells, CC50/EC50
human coronavirus 229E = assay: microbe, parasite or virus in culture; type: cell-based; settings: MRC5, 72 h
SARS-CoV-2 [11] = settings: Calu-3 2B4 cells; cited from earlier work
[12] = cited from earlier work
in vitro [13] = settings: human; remark: listed apart in the source
in vitro [14] = settings: human; remark: listed apart in the source
in vitro [15] = settings: human; remark: listed apart in the source
in vitro [16] = settings: both, human, plasma
[17] = Seven-day oral pharmacokinetics and tolerability in Syrian hamsters; type: in vivo
Summary of the method: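 Syrian hamsters in groups of 3 received vehicle or test compound by oral gavage every 12 h for 7 days, at 16.9 or 13.2 mg/kg body weight. Plasma levels of the prodrug and its nucleoside metabolite were followed after dosing. Animals were monitored for adverse clinical signs.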

in vitro [18] = assay: in vitro
[19] = Severe acute respiratory syndrome coronavirus 2, Huh7.5, 48 h
[20] = Severe acute respiratory syndrome coronavirus 2, Calu-3, 48 h

| Structure (SMILES) | CC50 (in vitro [1]) [µM] | EC90 [2] [nM] | EC50 [3] [nM] | Selectivity index [3] | EC50 [3, 19] [nM] | EC90 [3, 19] [nM] | Selectivity index [4] | CC50 (in vitro [5]) [µM] | EC50 [8, 20] [nM] | EC90 [8, 20] [nM] | EC50 [10] [nM] | EC90 [10] [nM] | EC50 (human coronavirus 229E) [nM] | EC90 (human coronavirus 229E) [nM] | Selectivity index [8] | Selectivity index [10] | CC50 (in vitro [13]) [µM] | CC50 (in vitro [14]) [µM] | CC50 (in vitro [15]) [µM] | Selectivity index ([2]; PSC-human lung cells) | other results |
| --- | --- | --- | --- | --- | --- | --- | --- | --- | --- | --- | --- | --- | --- | --- | --- | --- | --- | --- | --- | --- | --- |
| CCCCCCCCCCCCCCCCOCCCOP(=O)(O)OC[C@H]1O[C@@](C#N)(c2ccc3c(N)ncnn23)[C@H](O)[C@@H]1O [HDP-P-RVn, {(2R,3S,4R,5R)-5-(4-aminopyrrolo[2,1-f][1,2, 4]triazin-7-yl)-5-cyano-3,4-dihydroxytetrahydrofuran-2-yl}methyl [3-(hexadecyloxy)propyl] hydrogen phosphate] | > 100 | 940 | 190 | >526 | < 200 | 400 | >158 | > 100 | – | – | – | – | – | – | – | – | – | – | – | – | – |
| CCC(CC)COC(=O)[C@H](C)N[P@](=O)(OC[C@H]1O[C@@](C#N)(c2ccc3c(N)ncnn23)[C@H](O)[C@@H]1O)Oc1ccccc1 [RDV, remdesivir, reference compound] | 101 | 230 | – | – | 60 | 120 | – | – | 230 | 310 | 170 | 280 | 40 | 260 | – | – | – | – | – | – | persistence in plasma after intravenous infusion [6]: less than 2 h; EC50 (SARS-CoV-2 [7]): 10 nM; half-life (t1/2) in human plasma [9]: 69 min; EC50 (SARS-CoV-2 [11]): 280 nM; persistence in plasma after intravenous infusion ([12]; in vivo, COVID-19 patients): less than 2 h; drop of plasma level after the intravenous infusion stopped ([12]; two patients with COVID-19, 1 h after the infusion stopped): > 90% |
| N#C[C@@]1(c2ccc3c(N)ncnn23)O[C@H](CO)[C@@H](O)[C@H]1O [RVn, remdesivir nucleoside, reference compound] | > 100 | 2620 | – | >312 | 320 | 730 | – | > 100 | 150 | 180 | 960 | 1750 | – | – | >666 | >104 | > 100 | > 100 | > 100 | >135 | – |
| CCCCCCCCCCCCCCCCCCOC[C@H](COP(=O)(O)OC[C@H]1O[C@@](C#N)(c2ccc3c(N)ncnn23)[C@H](O)[C@@H]1O)OCc1ccccc1 [ODBG-P-RVn, {(2R,3S,4R,5R)-5-(4-aminopyrrolo[2,1-f][1,2, 4]triazin-7-yl)-5-cyano-3,4-dihydroxytetrahydrofuran-2-yl]methyl [(R)-2-(benzyloxy)-3-(octadecyloxy)propyl] hydrogen phosphate] | 97.9 | 260 | – | 449 | < 200 | 150 | 699 | – | < 350 | 330 | 300 | 330 | 150 | 540 | 327 | 295 | – | – | – | 410 | half-life (in vitro [16]): > 1440 min; tolerability ([17]; Syrian hamsters, oral gavage every 12 h for 7 days, 16.9 and 13.2 mg/kg): well tolerated; also recorded: well tolerated, and no adverse clinical signs were noted; plasma level of ODBG-P-RVn relative to its EC90 ([17]; Syrian hamsters, oral, at 12 h, days 1 and 7, EC90 in all cell lines studied): above the 90% effective concentration (EC90); also recorded: higher than the EC90; Tmax ([17]; Syrian, hamster, plasma, po): 1 h; CC50 (in vitro [18]): 61.5 to 98.2 µM |
| CCCCCCCCCCCCCCCCCCOCCOP(=O)(O)OC[C@H]1O[C@@](C#N)(c2ccc3c(N)ncnn23)[C@H](O)[C@@H]1O [ODE-P-RVn, {(2R,3S,4R,5R)-5-(4-aminopyrrolo[2,1-f][1,2, 4]triazin-7-yl)-5-cyano-3,4-dihydroxytetrahydrofuran-2-yl}methyl [2-(octadecyloxy)ethyl] hydrogen phosphate] | > 100 | 700 | 190 | >526 | < 200 | 370 | >333 | > 100 | < 350 | 640 | 770 | 1250 | – | – | 290 | >129 | > 100 | 98.7 | > 100 | >454 | EC50 [8]: 340 nM; EC50 ([2]; PSC-human lung cells, […]): 220 nM |
